From paper PMC7413021 (The Journal of nutritional biochemistry, 2016)

Test: Measurement of phenolics in plasma
Type: in vivo
Settings: 2 months old male mice fed diet containing 25% dried plum for 4 weeks
Summary of the method: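 Male C57Bl/6 mice, 2 months old, fed control AIN-93G or diet with 25% test material for 4 weeks (n=8/group). At euthanasia, blood was drawn into lithium-heparin tubes and spun at 6500 rpm for 10 min at 4°C. Plasma was acidified 4:1 with 1% ascorbic acid in saline, purged with nitrogen and stored at −80°C. Quercetin glycosides and caffeic and gallic acid derivatives were profiled by LC/TOF-MS.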

| SMILES | plasma concentration, CMin | plasma concentration, Caverage |
| --- | --- | --- |
| COc1cc(CCC(=O)O)ccc1O[C@@H]1O[C@H](C(=O)O)[C@@H](O)[C@H](O)[C@H]1O [Dihydroferulic acid 4-O-glucuronide] | 3270 nM | 4990 ± 440 nM |
| COc1ccc(/C=C/C(=O)O)cc1O[C@@H]1O[C@H](C(=O)O)[C@@H](O)[C@H](O)[C@H]1O [Isoferulic acid 3-O-glucuronide] | 20 nM | 800 ± 210 nM |
| COc1cc(/C=C/C(=O)O)ccc1O[C@@H]1O[C@H](C(=O)O)[C@@H](O)[C@H](O)[C@H]1O [Ferulic acid 4-O-glucuronide] | 1100 nM | 3060 ± 450 nM |
| COc1ccc(CCC(=O)O)cc1O[C@@H]1O[C@H](C(=O)O)[C@@H](O)[C@H](O)[C@H]1O [Dihydroisoferulic acid 3-O-glucuronide] | 420 nM | 1390 ± 310 nM |
